Assay results taken from ChEMBL document CHEMBL4715825, “Synthesis and biological evaluations of marine oxohexadecenoic acids: PPARα/γ dual agonism and anti-diabetic target gene effects” (Eur J Med Chem, 2018).
Calls of active or inactive are those of the source. The rule behind the calls is not given here.

Experiments:
[1] = molecular target: T1, Peroxisome proliferator-activated receptor alpha (Homo sapiens) (UniProt Q07869); test: Agonist activity at human PPARalpha in 8 day differentiated human SGBS cells assessed as increase in CPT1A gene expression at 25 uM incubated for 24 hrs by SYBR-green based qPCR analysis; assay type: cell-based; settings: filed as agonist
T1 sequence (whole entry): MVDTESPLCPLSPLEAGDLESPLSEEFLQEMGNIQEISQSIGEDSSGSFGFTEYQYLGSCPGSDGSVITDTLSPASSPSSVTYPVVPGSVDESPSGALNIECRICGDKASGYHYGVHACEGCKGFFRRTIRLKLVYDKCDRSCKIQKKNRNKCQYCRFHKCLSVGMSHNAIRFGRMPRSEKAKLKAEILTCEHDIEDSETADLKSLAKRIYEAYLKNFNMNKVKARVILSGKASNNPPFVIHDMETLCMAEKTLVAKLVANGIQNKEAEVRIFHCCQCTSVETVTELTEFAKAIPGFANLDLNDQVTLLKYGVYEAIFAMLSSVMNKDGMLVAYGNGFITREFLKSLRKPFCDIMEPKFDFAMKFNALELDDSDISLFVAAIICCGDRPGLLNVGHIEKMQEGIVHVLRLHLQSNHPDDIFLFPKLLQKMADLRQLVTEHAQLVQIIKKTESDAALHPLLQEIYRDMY
How it was run: (§1)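 SGBS preadipocytes were seeded at passage P6-P8 and grown to confluence. They were differentiated for 4 days in Quickdiff (3FC plus dexamethasone, IBMX and rosiglitazone), then kept in 3FC with medium renewed every fourth day. On day 8, cells were stimulated for 24 h in 3FC with compound:BSA or rosiglitazone. SYBR-green qPCR used gene-specific primers. Data are mean ± SEM of three biological replicates in duplicate.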

SGBS [2] = test: Effect on diabetic complication pathway in 8 day differentiated human SGBS cells assessed as downregulation of AGE-RAGE signalling genes at 25 uM incubated for 8 days by Illumina sequencing method; assay type: functional, cell-based
How it was run: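 SGBS cells were differentiated 4 days in Quickdiff supplemented with compound:BSA or rosiglitazone, then 4 days in 3FC. Total RNA was extracted, and strand-specific TruSeq libraries were sequenced on NextSeq 500 (2×75 bp paired-end). Reads were aligned to hg19 with Tophat/Bowtie and counted as RPKM by Cufflinks. Values are log2 fold over day 0 cells, grouped into KEGG gene sets (n = 2-4).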

[3] = molecular target: T1, Peroxisome proliferator-activated receptor alpha (Homo sapiens); test: Agonist activity at human PPARalpha in human HuH-7 cells assessed as increase in ACOX1 gene expression at 50 uM incubated for 24 hrs by SYBR-green based qPCR analysis; assay type: cell-based
How it was run: (§2)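 Cells were seeded at 2×10^5 per well and treated 24 h later with compound in DMSO (final 0.1%). The next day, cells were washed and scraped into RLT buffer. RNA was isolated, and target gene mRNA was quantified by SYBR-green qPCR with specific primers.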

[4] = molecular target: T2, Peroxisome proliferator-activated receptor gamma (Homo sapiens) (UniProt P37231); test: Agonist activity at recombinant human PPARgamma LBD (205 to 505 residues) expressed in African green monkey COS-1 cells at 25 to 50 uM incubated for 18 hrs by luciferase reporter gene assay; assay type: cell-based; settings: filed as agonist, dose 25-50 µM
T2 sequence (whole entry): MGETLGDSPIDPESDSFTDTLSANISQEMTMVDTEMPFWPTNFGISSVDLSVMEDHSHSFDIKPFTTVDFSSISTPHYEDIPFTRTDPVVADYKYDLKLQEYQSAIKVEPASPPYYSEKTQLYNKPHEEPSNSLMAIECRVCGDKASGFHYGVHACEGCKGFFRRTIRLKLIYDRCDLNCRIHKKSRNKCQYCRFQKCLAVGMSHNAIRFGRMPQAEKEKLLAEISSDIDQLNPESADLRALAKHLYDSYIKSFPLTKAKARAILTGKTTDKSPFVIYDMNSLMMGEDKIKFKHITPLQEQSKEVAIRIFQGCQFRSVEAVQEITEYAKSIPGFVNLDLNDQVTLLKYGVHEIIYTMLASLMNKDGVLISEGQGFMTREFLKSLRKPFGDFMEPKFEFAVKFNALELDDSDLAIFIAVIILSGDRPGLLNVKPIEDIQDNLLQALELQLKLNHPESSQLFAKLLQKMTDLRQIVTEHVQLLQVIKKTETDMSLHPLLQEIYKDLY
How it was run: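 Transient Gal4 one-hybrid assay in COS-1 cells (7×10^4 per well), transfected 24 h after seeding. Plasmids were Gal4-DBD fused to the human nuclear receptor LBD, a 5×UAS-SV40 luciferase reporter and pRL-CMV Renilla control. Ligand in DMSO (final 0.1%) was added 5 h post-transfection. Dual-luciferase activity was read after 18 h, expressed as RLU, from three biological replicates in quadruplicate.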

[5] = molecular target: T2, Peroxisome proliferator-activated receptor gamma (Homo sapiens); test: Agonist activity at human PPARgamma in 8 day differentiated human SGBS cells assessed as increase in ADIPOQ gene expression at 25 uM incubated for 24 hrs by SYBR-green based qPCR analysis; assay type: cell-based; settings: filed as agonist; how it was run: as §1
[6] = molecular target: T2, Peroxisome proliferator-activated receptor gamma (Homo sapiens); test: Agonist activity at human PPARgamma in 8 day differentiated human SGBS cells assessed as decrease in […] gene expression at 25 uM incubated for 24 hrs by SYBR-green based qPCR analysis; assay type: cell-based; settings: filed as agonist
[7] = molecular target: T2, Peroxisome proliferator-activated receptor gamma (Homo sapiens); test: Agonist activity at human PPARgamma in 8 day differentiated human SGBS cells assessed as decrease in CXCL1 gene expression at 25 uM incubated for 24 hrs by SYBR-green based qPCR analysis; assay type: cell-based; settings: filed as agonist
SGBS [8] = test: Induction of adipogenesis in 8 day differentiated human SGBS cells assessed as increase in SCD1 mRNA expression at 25 uM measured upto 12 days by qRT-PCR analysis; assay type: functional, cell-based; settings: time day <=12
How it was run: (§3)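 SGBS cells were grown to confluence (day 0). Quickdiff medium was supplemented with compound or rosiglitazone for 4 days, followed by 3FC medium. DMSO or DMSO:BSA served as control. RNA was harvested on days 0, 4, 8 and 12, and expression was measured by SYBR-green qPCR. Data are mean ± SEM of at least three biological replicates in duplicate.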

[9] = Cytotoxicity against African green monkey COS-1 cells assessed as cell viability at EC50 concentration for PPAR activation assay by LDH assay; assay type: cell-based; settings: chlorocebus aethiops, read-out: Activity
How it was run: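 Assayed in the same COS-1 cultures as the Gal4-LBD PPAR reporter assays. Lactate dehydrogenase released into the medium was measured with a commercial kit per the maker's protocol. Absorbance was read at 492/750 nm.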

SGBS [10] = test: Induction of adipogenesis in 8 day differentiated human SGBS cells assessed as increase in volume of lipid droplets at 25 uM measured upto 12 days by oil-O-red staining based inverted microscopic analysis; assay type: functional, cell-based; settings: time day <=12
How it was run: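 SGBS cells were differentiated in Quickdiff for 4 days, supplemented with 25 µM oxo-fatty acid or 2 µM rosiglitazone, then in 3FC to day 8. Controls were DMSO (0.025%) or BSA (4.2 µM). Cells were fixed in 4% paraformaldehyde for 15 min and stained 15 min with Oil Red O for neutral lipids. They were imaged by inverted microscope at 10× and 40×. Three biological replicates were run in duplicate.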

[11] = molecular target: T1, Peroxisome proliferator-activated receptor alpha (Homo sapiens); test: Agonist activity at human PPARalpha in human HuH-7 cells assessed as increase in ANGPTL4 gene expression at 50 uM incubated for 24 hrs by SYBR-green based qPCR analysis; assay type: cell-based; settings: filed as agonist; how it was run: as §2
SGBS [12] = test: Induction of adipogenesis in 8 day differentiated human SGBS cells assessed as increase in CEBPB mRNA expression at 25 uM measured upto 12 days by qRT-PCR analysis; assay type: functional, cell-based; settings: time day <=12; how it was run: as §3

Compound	Activity [1]	Activity (SGBS [2])	Activity [3]	Activity [4]	Activity [5]	Activity [6]	Activity [7]	Activity (SGBS [8])	viability [9] [%]	Activity (SGBS [10])	Activity [11]	Activity (SGBS [12])
CCCCCCCC(=O)/C=C/CCCCCC(=O)O	Active	Active	inactive	Active	Active	Active	Active	Active	> 95	Active	Active	Active
CCCCC/C=C/C(=O)CCCCCCCC(=O)O	Active	Active	inactive	Active	Active	Active	Active	Active	> 95	Active	Active	Active
